Source: publication PMC3902791 (Molecular imaging and biology : MIB : the official …, 2012)
“Also recorded” adds a separate entry of the source.

Experiments:
[1] = Radio-HPLC analysis of radiolabeled metabolites in blood plasma and urine; type: in vivo, rhesus macaques
Summary of the method: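 Plasma was ultrafiltered, then run on radio-HPLC (Supelcogel C-610H column, 20 mM phosphoric acid, 0.5 mL/min, UV plus radioactivity detection). Peaks were identified with cold fluorocitrate and fluoride standards, and fractions were taken from peak areas. Urine was collected by Foley catheter, which was clamped until after the second whole-body scan. It was collected at 120–150 min, gamma-counted and analysed by the same HPLC.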

[2] = Dynamic and whole-body PET imaging of pharmacokinetics and biodistribution; type: in vivo, rhesus macaques
Summary of the method: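 ECAT HR+ scanner; 10-min transmission scan, then i.v. radiotracer (165.4 ± 28.5 MBq). Lower thorax to upper abdomen was imaged dynamically for 0–30 min in 2D mode, 29 frames (20×15 s, 5×1 min, 4×5 min). Three whole-body static scans followed at 40, 100 and 170 min (3-min transmission, 5-min emission, 4–5 beds). OSEM reconstruction with attenuation, scatter, random and dead-time correction. 3D VOIs gave organ %ID/g time–activity curves.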

rhesus macaques = assay: Hematology and blood chemistry before and after PET imaging; type: in vivo
[3] = Humanized time-integrated activity coefficients; type: in vivo, rhesus macaques
Summary of the method: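 Six rhesus macaques (3 female, 3 male) received the radiolabelled test compound intravenously, followed by whole-body PET/CT. Organ activity came from 3D VOIs drawn on PET images. Time–activity curves were fitted mono-exponentially, or by a linear fit of log activity for one animal with two scans. Coefficients were scaled by human/macaque whole-body-normalised organ mass ratios, using CT-derived macaque organ masses and the OLINDA/EXM 73.7-kg adult male model.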

Compound: O=C(O)C[18F] [^18F-FACE, ^18F-fluoroacetate]
- ^18F-fluorocitrate anabolite ([1]; 3-h study): not detectable
- fraction of total radioactivity in urine as ^18F-FACE ([1]; urine collected at 120–150 min): 72.4%
- fraction of total radioactivity in urine as ^18F-fluoride ([1]; urine collected at 120–150 min): 27.6%
- accumulation in the myocardium ([2]; PET): Some accumulation
- accumulation or retention in the brain ([2]; PET): No significant accumulation or retention
- uptake of radioactivity (free ^18F-fluoride) in bones / skeletal structures ([2]; PET, over 2 to 3 h post-injection): insignificant; also recorded: limited
- radioactivity concentration in liver ([2]; at 5 min): 0.040 % ID/g
- level of radioactivity in the blood ([2]; within 5 min after i.v. injection): 0.040±0.02 % ID/g
- ALP (rhesus macaques; After 1–3 months): 134.0±58.2 IU/L
- ALT (rhesus macaques; After 1–3 months): 30.5±8.5 IU/L
- AST (rhesus macaques; After 1–3 months): 28.7±3.4 IU/L
- Albumin (rhesus macaques; After 1–3 months): 3.4 ± 0.8 g/dL
- BUN (rhesus macaques; After 1–3 months): 17.9 ± 4.9 mg/dL
- Hb (rhesus macaques; After 1–3 months): 13.4 ± 0.4 g/dL
- Hct (rhesus macaques; After 1–3 months): 42.4±2.0 %
- Plt (rhesus macaques; After 1–3 months): 303.0±118.8 ×10^6/mL
- RBC (rhesus macaques; After 1–3 months): 5.7±0.1 ×10^6/mL
- Total bilirubin (rhesus macaques; After 1–3 months): 0.2 ± 0.1 mg/dL
- Total protein (rhesus macaques; After 1–3 months): 6.1 ± 0.9 g/dL
- WBC (rhesus macaques; After 1–3 months): 4.8±0.5 ×10^3/mL
- ALP (rhesus macaques; After imaging): 169.4±61.3 IU/L
- ALT (rhesus macaques; After imaging): 34.2±12.2 IU/L
- AST (rhesus macaques; After imaging): 29.0±5.6 IU/L
- Albumin (rhesus macaques; After imaging): 3.9 ± 0.8 g/dL
- BUN (rhesus macaques; After imaging): 17.9 ± 4.6 mg/dL
- Hb (rhesus macaques; After imaging): 13.1 ± 1.2 g/dL
- Hct (rhesus macaques; After imaging): 41.4±2.5 %
- Plt (rhesus macaques; After imaging): 328.1±54.2 ×10^6/mL
- RBC (rhesus macaques; After imaging): 5.7±0.6 ×10^6/mL
- Total bilirubin (rhesus macaques; After imaging): 0.3 ± 0.1 mg/dL
- Total protein (rhesus macaques; After imaging): 7.0 ± 0.5 g/dL
- WBC (rhesus macaques; After imaging): 6.8± 1.1 ×10^3/mL
- changes in CBC, blood chemistry, liver enzymes, renal function (rhesus macaques; before vs after 3 h and 1–3 months): no statistically significant changes; also recorded: no significant changes in CBC, liver enzymes, or renal function
- Humanized residence time, Gall bladder ([3]; All, Mean±SD): 0.011 ± 0.005 h
- Humanized residence time, Heart ([3]; All, Mean±SD): 0.034 ± 0.017 h
- Humanized residence time, Intestines ([3]; All, Mean±SD): 0.319 ± 0.134 h
- Humanized residence time, Kidneys ([3]; All, Mean±SD): 0.044 ± 0.013 h
- Humanized residence time, Liver ([3]; All, Mean±SD): 0.209 ± 0.171 h
- Humanized residence time, Remainder of body ([3]; All, Mean±SD): 1.751 ± 0.363 h
- Humanized residence time, Gall bladder ([3]; Female, Mean±SD): 0.016 ± 0.002 h
- Humanized residence time, Heart ([3]; Female, Mean±SD): 0.024 ± 0.013 h
- Humanized residence time, Kidneys ([3]; Female, Mean±SD): 0.041 ± 0.016 h
- Humanized residence time, Liver ([3]; Female, Mean±SD): 0.132 ± 0.082 h
- Humanized residence time, Remainder of body ([3]; Female, Mean±SD): 1.724 ± 0.549 h
- Humanized residence time, Gall bladder ([3]; Male, Mean±SD): 0.007 ± 0.002 h
- Humanized residence time, Heart ([3]; Male, Mean±SD): 0.043 ± 0.016 h
- Humanized residence time, Intestines ([3]; Male, Mean±SD): 0.400 ± 0.154 h
- Humanized residence time, Kidneys ([3]; Male, Mean±SD): 0.047 ± 0.012 h
- Humanized residence time, Liver ([3]; Male, Mean±SD): 0.287 ± 0.220 h
- Humanized residence time, Remainder of body ([3]; Male, Mean±SD): 1.778 ± 0.159 h
- Humanized residence time, Gall bladder ([3]; animal 1, male): 0.006 h
- Humanized residence time, Heart ([3]; animal 1, male): 0.048 h
- Humanized residence time, Kidneys ([3]; animal 1, male): 0.061 h
- Humanized residence time, Liver ([3]; animal 1, male): 0.505 h
- Humanized residence time, Remainder of body ([3]; animal 1, male): 1.706 h
- Humanized residence time, Intestines ([3]; animal 1, male, assigned in thirds to small, upper large, lower large intestine): 0.235 h
- Humanized residence time, Gall bladder ([3]; animal 2, male): 0.009 h
- Humanized residence time, Heart ([3]; animal 2, male): 0.057 h
- Humanized residence time, Intestines ([3]; animal 2, male): 0.426 h
- Humanized residence time, Kidneys ([3]; animal 2, male): 0.038 h
- Humanized residence time, Liver ([3]; animal 2, male): 0.290 h
- Humanized residence time, Remainder of body ([3]; animal 2, male): 1.668 h
- Humanized residence time, Heart ([3]; animal 3, male): 0.025 h
- Humanized residence time, Intestines ([3]; animal 3, male): 0.540 h
- Humanized residence time, Kidneys ([3]; animal 3, male): 0.043 h
- Humanized residence time, Liver ([3]; animal 3, male): 0.065 h
- Humanized residence time, Remainder of body ([3]; animal 3, male): 1.960 h
- Humanized residence time, Gall bladder ([3]; animal 4, female): 0.017 h
- Humanized residence time, Heart ([3]; animal 4, female): 0.039 h
- Humanized residence time, Intestines ([3]; animal 4, female): 0.261 h
- Humanized residence time, Kidneys ([3]; animal 4, female): 0.032 h
- Humanized residence time, Liver ([3]; animal 4, female): 0.226 h
- Humanized residence time, Remainder of body ([3]; animal 4, female): 1.138 h
- Humanized residence time, Gall bladder ([3]; animal 5, female): 0.014 h
- Humanized residence time, Heart ([3]; animal 5, female): 0.016 h
- Humanized residence time, Intestines ([3]; animal 5, female): 0.256 h
- Humanized residence time, Kidneys ([3]; animal 5, female): 0.059 h
- Humanized residence time, Liver ([3]; animal 5, female): 0.078 h
- Humanized residence time, Remainder of body ([3]; animal 5, female): 1.804 h
- Humanized residence time, Heart ([3]; animal 6, female): 0.017 h
- Humanized residence time, Intestines ([3]; animal 6, female): 0.196 h
- Humanized residence time, Kidneys ([3]; animal 6, female): 0.030 h
- Humanized residence time, Liver ([3]; animal 6, female): 0.093 h
- Humanized residence time, Remainder of body ([3]; animal 6, female): 2.228 h
